An excerpt weighted towards active compounds, which were near 3% of everything screened.
HIF act = HIF pathway transcriptional activation; 300,000 compounds, 0.32% hits; U2OS HRE-luciferase reporter, luminescence; normalized: DMSO 0%, desferrioxamine 100%; activation, % at 7.5 µM (by protocol); AID 1910;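 active = mean activation of at least 10% of the iron chelator positive control signal, with at least half of replicates also reaching 10%; inconclusive = mean and replicate majority disagree about reaching 10%; inactive = mean and most replicates under 10%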
AI-2 QS mod = Vibrio harveyi AI-2 quorum sensing modulation; Vibrio harveyi JMH597 AI-2 luminescence/OD600 ratio, 9 h; stronger effect = lower value; strain lacks LuxN and CqsS sensors; 0 = neutral-control median; activity change, % at 7.5 µM; 300,000 compounds, 0.4% hits; in the data active = activity change below about -75%, passing the limit was not always enough; inconclusive = no clear call, values can overlap the other calls;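 note: luminescence divided by OD600 gain over 9 h not by final OD600 alone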
Yeast superoxide = lowers age-related superoxide in aged yeast cells; S. cerevisiae aged cells, superoxide DHE fluorescence; stronger effect = lower value; superoxide response (% of plate mean), % at 10 µM; 330,000 compounds, 0.18% hits; AID 2690;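 active = superoxide response under a set limit, about three screen SD below normal, cut at about 65% in these data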;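 note: yeast aged for seven days with compound at 30 °C before DHE staining; 100% = average MFI of all compound-treated wells on the plate with controls excluded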
V-ATPase pH = yeast V-ATPase proton transport regulation by pHLuorin; S. cerevisiae, pHLuorin cytosolic pH fluorescence; 350,000 compounds, 0.37% hits; response, % at 10 µM; AID 504577; in the data active = response mostly above about 7.3%, no sharp cut-off; inactive = mostly below about 5.4%; note: actives read high
NRP1-CendR mod = NRP-1/CendR interaction modulation. FAM-RPARPAR peptide binding to NRP-1, fluorescence polarization. inhibition, % at 25 µM. 360,000 compounds, 0.85% hits. AID 602438;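 active = inhibition or corrected inhibition above about 18%, plus a signal ratio from 0.5 to 1.5, limit read from the data, passing the limit was not always enough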
T cruzi repl = T. cruzi replication inhibition | T. cruzi beta-gal in NIH3T3, luminescence, 90 h | inhibition, % (no concentration beside the values) | 300,000 compounds, 1.4% hits;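 active = mean inhibition across valid replicates above about 55%, limit read from the data; inconclusive = mean below that limit but half or more replicates reach it; inactive = mean below it, under half of replicates reach it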;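 note: signal also drops with host cell toxicity which is not excluded here; 0% = plate median of DMSO wells and 100% = zero luminescence signal; higher percent means less beta-gal luminescence so fewer parasites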
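Material: NIH/3T3 host cells with β-galactosidase reporter T. cruzi; Input: 5,000 host fibroblasts per well; Medium: DMEM, 2% fetal bovine serum; Compound: 50 nL DMSO compound solution per well; Schedule: 3 h host attachment, then at least 90 h co-culture; Detection: luminescent β-galactosidase signal after 60 min lysis.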
An asterisk follows results filed as active.

Cc1ccc(O)c(NC2=C(Cl)C(=O)N(Cc3ccccc3)C2=O)c1 was read as HIF act 0, AI-2 QS mod -14, V-ATPase pH -1, NRP1-CendR mod -19 and T cruzi repl 58*.
CCCCN(C)C1=CC2=CC(=C(C#N)C#N)CCC2CC1 (stereo unspecified) was read as HIF act 0, AI-2 QS mod 17, Yeast superoxide 112, V-ATPase pH 291*, NRP1-CendR mod 138 and T cruzi repl 27.
For CC(C)(C)OC(=O)[C@H](CCCCN)NC(=O)c1nc[nH]c1C(=O)NCCCCCN the results were HIF act -5, AI-2 QS mod 28, Yeast superoxide 93, V-ATPase pH -1, NRP1-CendR mod 21* and T cruzi repl -15.
CCOC(=O)Cc1ccc(NS(=O)(=O)c2ccc(SC)cc2)cc1 was read as HIF act 0, AI-2 QS mod inconclusive, Yeast superoxide 96, V-ATPase pH 1, NRP1-CendR mod 25* and T cruzi repl -10.
For CCN(CC)S(=O)(=O)c1cc(OCC(N)=O)c(C)cc1Cl the results were HIF act 0, AI-2 QS mod 14, Yeast superoxide 103, V-ATPase pH 14*, NRP1-CendR mod 7 and T cruzi repl -6.
`O=[N+]([O-])c1ccc(Sc2cccc[n+]2[O-])c2nonc12` gave HIF act -5, AI-2 QS mod -129*, V-ATPase pH -5, NRP1-CendR mod 34* and T cruzi repl 43.
CCS(=O)(=O)Nc1ccc(C2=NN(S(=O)(=O)CC)C(c3cccs3)C2)cc1 (stereo unspecified) was read as HIF act 1, AI-2 QS mod 23, Yeast superoxide 98, V-ATPase pH 6, NRP1-CendR mod -20 and T cruzi repl 12.
`O=C(CN1CCN(Cc2ccc(Cl)cc2)C1=O)NCCCN1CCN(c2ccc(F)cc2)CC1` gave HIF act 0, AI-2 QS mod 18, Yeast superoxide 89, V-ATPase pH 17*, NRP1-CendR mod 4 and T cruzi repl 46.
`Cc1cccc2sc(N(CCCN(C)C)C(=O)c3ccco3)nc12` gave HIF act 3, AI-2 QS mod 5, Yeast superoxide 92, V-ATPase pH -2, NRP1-CendR mod -13 and T cruzi repl 49.
Screening O=C(CCl)Nc1ccc(-c2ccccc2)cc1 returned HIF act -4, AI-2 QS mod -14, Yeast superoxide 110, V-ATPase pH 2, NRP1-CendR mod -15 and T cruzi repl 61*.
Cc1c(C=O)c2ccccn2c1C(=O)c1cccc([N+](=O)[O-])c1 was read as HIF act -1, AI-2 QS mod 14, Yeast superoxide 113, V-ATPase pH 0, NRP1-CendR mod -3 and T cruzi repl 3.
Cc1c(Cl)cnc(NC(=O)COC(=O)CNC(=O)c2ccccc2)c1Cl was read as Yeast superoxide 105, V-ATPase pH -3 and NRP1-CendR mod -8.
`O=C(O)CSc1nnc(C2COc3ccccc3O2)n1-c1ccccc1` (stereo unspecified) gave HIF act 1, AI-2 QS mod 15, Yeast superoxide 124, V-ATPase pH 0, NRP1-CendR mod 2 and T cruzi repl -13.
COc1ccc(/C=C2\CN(Cc3ccccc3)C/C(=C\c3ccc(OC)cc3OC)C2=O)c(OC)c1 was read as HIF act -1, AI-2 QS mod 44, Yeast superoxide 103, V-ATPase pH 0, NRP1-CendR mod -10 and T cruzi repl 81*.
For COc1ccc(-c2noc(-c3ccccc3C(=O)N3CCOCC3)n2)cc1 the results were HIF act 0, AI-2 QS mod -13, Yeast superoxide 81, NRP1-CendR mod 26* and T cruzi repl -13.
For O=C(Cn1cc([N+](=O)[O-])cn1)Nc1nccs1 the results were HIF act 0, AI-2 QS mod 4, Yeast superoxide 95, V-ATPase pH 2, NRP1-CendR mod -7 and T cruzi repl 1.
`COc1cc(CN2CCCC(CO)(Cc3cccc(Cl)c3)C2)cc2c1OCO2` (stereo unspecified) gave HIF act -1, AI-2 QS mod -9, Yeast superoxide 89, V-ATPase pH 2, NRP1-CendR mod -6 and T cruzi repl 55*.
